In publication PMC6448596 (Cell reports, 2019):

How the values were obtained:
[1] = test system: ribosome protein gene expression in MV4:11 cells; experiment: RT-qPCR quantification of RPG mRNA expression; assay type: cell-based, human; settings: MV4:11, three days, equal concentrations (4 µM) of OICR-9429 and C6
In short: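 Cells were lysed in Trizol and total RNA isolated on columns with DNase digestion. 1 μg RNA was reverse transcribed with MuLV reverse transcriptase in 20 μl, then diluted three-fold in nuclease-free water before qPCR.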

WDR5 [2] = biological target: T1, WDR5 (Homo sapiens, UniProt P61964); experiment: 10-mer-Thr-FAM peptide TR-FRET competition assay; assay type: binding; settings: Kd, corresponds to TR-FRET Ki of Table S1
NOMO-1 cells = experiment: Proliferation assay; assay type: cell-based; settings: Homo sapiens, NOMO-1, 72 h
In short: (§1)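 CellTiter-Glo, 5,000 cells/well. Cells received 0.1% DMSO or at least five two-fold dilutions of test compound (top 50 μM, final DMSO 0.1%), in triplicate wells and ≥2 biological replicates, for 72 h at 37°C. Reagent was added after equilibration to RT, with 30 min dark incubation before luminescence. Signals were normalized to DMSO wells and GI50 obtained by curve fitting. Curve error bars are SEM.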

[3] = test system: NPM1 localisation in MV4:11 cells; experiment: Nucleophosmin; assay type: cell-based, human; settings: MV4:11, 4 μM, 3 days
In short: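 Cells were cytospun onto slides (100,000 cells, 800 rpm, 3 min) and immunostained for NPM. The per-cell nucleolar-to-nucleoplasmic NPM ratio was quantified from two biological replicates (SD). One-way ANOVA with Dunnett's test versus DMSO.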

MA93 FLT3-ITD cells = experiment: Proliferation assay; assay type: cell-based; settings: Homo sapiens, 72 h
In short: (§2)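 CellTiter-Glo at 2,000 cells/well. MA93 Ras and MA93 FLT3/ITD were maintained in IMDM/20% FBS. Parental MA93 received IMDM/20% FBS plus 10 ng/mL human SCF, TPO, FLT3L, IL3 and IL6. Dosing used ≥5 two-fold dilutions from 50 μM top, 0.1% DMSO final, in triplicate wells with ≥2 biological replicates. Plates ran 72 h at 37°C, followed by 30 min reagent incubation at RT in the dark. GI50 came from DMSO-normalized luminescence.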

MA93 Ras cells = experiment: Proliferation assay; assay type: cell-based; settings: Homo sapiens, MA9.3RAS, 72 h
In short: as §2

K562 cells = experiment: Proliferation assay; assay type: cell-based; settings: Homo sapiens, K562, 72 h
In short: as §1

WDR5 [4] = biological target: T1, WDR5; experiment: Western blot of endogenous WDR5 levels; assay type: cell-based; settings: MV4:11, 4 µM, 24 hours
MV4:11 cells [5] = experiment: Cell cycle analysis; assay type: cell-based, human; settings: 2 μM, up to 6 days
In short: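 1 million cells were fixed dropwise in ice-cold 70% ethanol (≥2 h, […]) and stained with PI (10 μg/mL) plus RNase for 20 min at RT in the dark. Flow: ≥10,000 events, doublets excluded. Three biological replicates, SEM.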

GDM-1 cells = experiment: Proliferation assay; assay type: cell-based; settings: Homo sapiens, GDM-1, 72 h
In short: as §1

MV4:11 cells [6] = experiment: Growth and viability time course; assay type: cell-based, human
[7] = test system: p53 turnover in MV4:11 cells; experiment: Cycloheximide; assay type: cell-based, human; settings: MV4:11, 2 μM, 24 h before CHX
In short: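 Before the cycloheximide chase, MV4:11 cells were pretreated 24 h with 2 μM test compound, 2 μM Nutlin-3 as comparator, or DMSO only. p53 was then followed by immunoblot.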

[8] = test system: gamma-H2AX in MV4:11 cells; experiment: gamma-H2AX immunofluorescence, DNA damage; assay type: cell-based, human; settings: MV4:11, 4 µM
In short: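 Cells were cytospun onto slides (100,000 cells, 800 rpm, 3 min) and immunostained for γ-H2AX. Mean nuclear γ-H2AX signal was quantified and compared with DMSO by one-way ANOVA with Dunnett's test.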

[9] = test system: p53 and p21 protein levels in MV4:11 cells; experiment: p53/p21 induction western blot; assay type: cell-based, human; settings: MV4:11, 2 μM, 24 h
In short: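 Treatment lasted 24 h with test compound or its negative control, at 2 μM in MV4:11 and 3 μM in Molm13. Comparators were 2 μM Nutlin-3 or 0.1% DMSO. Four million cells were PBS-washed and lysed 10 min on ice in Kischkel buffer. p53 and p21 were detected by western blot, with histone H3 as loading control.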

[10] = test system: TP53 mRNA on polysomes in MV4:11 cells; experiment: Polysome fractionation with RT-qPCR; assay type: cell-based, human; settings: MV4:11, 5 μM, 24 h
In short: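 15 × 10^6 MV4:11 cells were treated 24 h with 5 μM test compound or DMSO and lysed 10 min on ice. Target mRNAs in monosomal and polysomal fractions were measured by RT-qPCR and normalized to GAPDH. Values were expressed as percent of total RNA, relative to DMSO.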

[11] = test system: MV4:11 cells expressing shRNAs against p53; experiment: Proliferation assay in MV4:11 cells expressing p53 or scrambled shRNAs; assay type: cell-based; settings: Homo sapiens, MV4-11, 72 h, MV4:11 expressing p53 shRNA_941, 3-day treatment
In short: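 Proliferation was measured in MV4:11 cells carrying scrambled, p53 sh_427 or p53 sh_941 shRNA. Cells received 3-day test compound treatment in a dose–response series, with GI50 derived from the curves.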

[12] = test system: Molm13 clones CRISPR-targeted with EGFP or p53 gRNA; experiment: Proliferation assay in CRISPR-targeted Molm13 clones; assay type: cell-based; settings: Homo sapiens, MOLM-13, 72 h, Molm13 clone 2p (p53 gRNA), 3-day treatment
MV4:11 cells [13] = experiment: Proliferation assay; assay type: cell-based, human; settings: MV4:11, 3 days, mean with SEM
In short: as §1

MA93 cells = experiment: Proliferation assay; assay type: cell-based; settings: Homo sapiens, 72 h
In short: as §2

RN2 cells = experiment: Proliferation assay; assay type: cell-based, murine; settings: Mus musculus, 72 h
In short: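 Murine RN2 cells were seeded at 2,500/well and exposed to ≥5 two-fold dilutions (top 50 μM, 0.1% DMSO final) in triplicate wells, with ≥2 biological replicates, for 72 h. MTS reagent was added for 1.25 h at 37°C and absorbance read at 490 nm. Values were normalized to DMSO wells and GI50 fitted. Error bars are SEM.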

HL60 cells = experiment: Proliferation assay; assay type: cell-based; settings: Homo sapiens, HL-60, 72 h
In short: as §1

Kd (WDR5 [2]): ~0.0001 µM | GI50 (K562 cells): 25.4 ± 2.07 µM | WDR5 protein levels (WDR5 [4]): no measurable effect on WDR5 levels | GI50 [11]: 15 µM | GI50 [12]: 18 µM | GI50 (MV4:11 cells [13]; Homo sapiens, MV4-11, 72 h): 2 µM | GI50 (MV4:11 cells [13]): 3.2 ± 0.213 µM | GI50 (HL60 cells): 14.8 ± 1.1 µM
Compound: Cc1nc(F)ccc1-c1cc(Cn2ccn(C)c2=N)cc(C(=O)NCc2ccc(Cl)c(Cl)c2)c1 [Compound C6, N-(3,4-Dichlorobenzyl)-3-(6-fluoro-2-methylpyridin-3-yl)-5-((2-imino-3-methyl-2,3-dihydro-1H-imidazol-1-yl)methyl)benzamide]
transcription of RPGs [1]: inhibited the transcription of RPGs | GI50 (NOMO-1 cells): > 50 µM | NPM1 distribution, nucleolar stress [3]: redistribution of nucleophosmin (NPM1) from the nucleolus to the nucleoplasm | GI50 (MA93 FLT3-ITD cells): 2.47 ± 0.137 µM | GI50 (MA93 Ras cells): 20.8 ± 2.62 µM | cell-cycle distribution, sub-G1 DNA content (MV4:11 cells [5]): time-dependent increase in cells with a sub-G1 DNA content | GI50 (GDM-1 cells): > 50 µM | inhibition of proliferation, live cells over time (MV4:11 cells [6]; 2 μM (GI50 concentration), 1-6 days): inhibition of proliferation can be detected within a few days of treatment | cellular viability over time (MV4:11 cells [6]; 2 μM, between 2 and 6 days of treatment): progressive decrease in cellular viability | p53 turnover in CHX chase [7]: no detectable effects on p53 turnover | DNA damage response, accumulation of γ-H2AX foci [8]: does not induce a robust DNA damage response | p53 and p21 protein induction [9]: moderately induces p53 | polysome-associated mRNAs [10]: promoted an accumulation of polysome-associated mRNAs for TP53 | GI50 (MA93 cells): 5.04 ± 0.431 µM | GI50 (RN2 cells): 11.2 ± 1.48 µM
